The text below walks through data of PubChem BioAssay.

The nature of assay [1]: inhibitors of TNFa-induced NFkB p65 translocation, primary screen, imaging, HUVEC, MLSMR starter and 10KST1 sets (AID 438;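 active means inhibition above 20% together with a positive visual image hit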;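 further: compound added about 3h40 before a 20 min TNFalpha stimulation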;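 on inhibition: signal is the nuclear over cytoplasmic p65 intensity ratio per well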). The note with it: HUVEC TNFa-induced p65 nuclear translocation; cell count: measured here: nuclei count (cytotoxicity indicator), at 2.08 µM; inhibition: at 2 µM, stronger effect = higher value, 0% TNFa-plus-vehicle, 100% no-TNFa wells.
A short description of assay [2]: inhibitors of E-selectin induction by TNFa, primary screen, imaging, HUVEC, immunofluorescence, MLSMR starter and 10KST1 sets (AID 487;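 active means visually confirmed hit in the image check and inhibition above 20%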;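 on inhibition: signal is fraction of cell area covered by stained E-selectin grains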;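 on nuclei count: 100% = median nuclei count of all wells on the same plate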). The note with it: HUVEC TNFalpha-induced E-selectin immunofluorescence imaging, at 2 µM; inhibition: stronger effect = higher value; nuclei count: measured here: cell number, toxicity.
A short description of assay [3]: DUSP6 inhibitors restoring Erk phosphorylation by chemical complementation, primary imaging in DUSP6-transfected HeLa (AID 609;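 active means compounds giving at least 50% inhibition in the cell-based MKP-3 phosphatase rescue imaging test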;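 on inhibition: phospho-Erk level distribution per well compared with pooled transfected vehicle control wells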). The note with it: HeLa MKP-3 transfected, phospho-Erk imaging KS statistic, at 10 µM, cells stimulated with TPA for 15 min.
Assay [4] concerns the target Dual specificity protein phosphatase 6 (Homo sapiens) (UniProt Q16828). The assay is described as above. The note with it: HeLa MKP-3 transfected, phospho-Erk imaging KS statistic; at 10 µM; stronger effect = higher value; cells stimulated with TPA for 15 min.
Assay [5] addresses Voltage-gated potassium channel subunit beta-2 (Rattus norvegicus) (UniProt P62483). Briefly: KvBeta enzyme negative modulators, primary screen, biochemical, NADPH fluorescence (AID 622;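 active means fluorescence slope higher than the sample average by over 3 SD, cut at about -0.22 in these data, passing the limit was not always enough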;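 further: slope of raw intensity against log time taken from 70 to 1610 s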). The note with it: recombinant KvBeta, 4-cyanobenzaldehyde reduction, at 10 µM, stronger effect = higher value.
Assay [6] shares this target. As to the kind of experiment: KvBeta positive modulators, primary screen, biochemical, NADPH fluorescence (AID 623;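 active means NADPH fluorescence slope more negative than the mean of all samples by about 3 SD, 99.7% confidence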;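 further: fluorescence intensity change per second fitted from 20 to 320 s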). The note with it: Recombinant KvBeta, NADPH fluorescence decrease slope, 10 min; at 10 µM; stronger effect = lower value.
Assay [7] concerns the target Alpha-2C adrenergic receptor (Homo sapiens) (UniProt P18825). As to the kind of experiment: modulators of alpha2C/GIRK thallium flux, primary screen, cell-based, HEK293 alpha2C/GIRK1/2 (AID 624;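 active means fluorescence slope after compound addition differing from the mean of all screened samples at 99.7% confidence, in either direction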;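 further: slope of fluorescence ratio to pre-addition baseline per second over 15 to 24 s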). The note with it: thallium flux BTC fluorescence, at 10 µM, actives lie on both sides.
Assay [8] can be described thus: inhibitors of larval lipid processing in zebrafish, primary screen, whole organism, PED6 fluorescence, gall bladder and intestine (AID 686).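 Further: larvae 5 to 7 days old with five fish per well; signal comes from phospholipase A2 cleavage of quenched PED6 carried via bile.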 The note with it: Zebrafish larvae PED6 lipid processing, fluorescence scoring; screened at 20 µM (by protocol). The procedure, abridged:
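Incubation: overnight exposure of larvae to compound plus PED6 / Test system: live zebrafish larvae aged 5-7 days, whole organism / Amount: 5 larvae per well / Read-out basis: visual per-well fluorescence inhibition score / Signal: visual fluorescence microscopy scoring of gall bladder, gut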

Assay [9] can be described thus: inhibitors of Chlamydomonas gravitaxis, primary screen, whole organism, Chlamydomonas reinhardtii, WT vs cilia-less mutant, absorbance, 96-well (AID 463189;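 active means inhibition at or above 50% relative to wild type and mutant plate controls; inactive means inhibition below 50%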;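 further: 0% = wild type cc124 cells in DMSO and 100% = ciliumless bld1 mutant cells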). The note with it: OD600 absorbance, 2 days, at 10 µM, stronger effect = higher value.
[10] abbreviates: measured here: cell density z-score.
The mark [11] stands for this setting: measured here: nuclear c-Myc green intensity z-score.
[12] abbreviates: measured here: nuclear pErk red intensity z-score, stronger effect = higher value.

Active and inactive are the calls of the source.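 How the source made its calls, unless noted: active means a full or partial loss of lipid-probe fluorescence in the fish gall bladder, intestine or both, judged by eye; inactive means no fluorescence loss, or compound toxic to the fish.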

Chain of Voltage-gated potassium channel subunit beta-2 (Rattus norvegicus) (P62483 whole entry, looked up): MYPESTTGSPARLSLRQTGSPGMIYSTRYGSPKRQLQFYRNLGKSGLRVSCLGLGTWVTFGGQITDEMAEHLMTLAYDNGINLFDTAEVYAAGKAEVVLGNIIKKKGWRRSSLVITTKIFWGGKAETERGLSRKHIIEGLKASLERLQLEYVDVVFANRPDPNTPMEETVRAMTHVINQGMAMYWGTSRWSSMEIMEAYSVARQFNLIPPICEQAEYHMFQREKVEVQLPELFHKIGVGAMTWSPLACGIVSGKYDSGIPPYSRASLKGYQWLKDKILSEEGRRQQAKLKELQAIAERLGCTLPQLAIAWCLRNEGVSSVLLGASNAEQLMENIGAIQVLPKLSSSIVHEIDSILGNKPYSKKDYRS
Chain of Dual specificity protein phosphatase 6 (Homo sapiens) (Q16828 whole entry, looked up): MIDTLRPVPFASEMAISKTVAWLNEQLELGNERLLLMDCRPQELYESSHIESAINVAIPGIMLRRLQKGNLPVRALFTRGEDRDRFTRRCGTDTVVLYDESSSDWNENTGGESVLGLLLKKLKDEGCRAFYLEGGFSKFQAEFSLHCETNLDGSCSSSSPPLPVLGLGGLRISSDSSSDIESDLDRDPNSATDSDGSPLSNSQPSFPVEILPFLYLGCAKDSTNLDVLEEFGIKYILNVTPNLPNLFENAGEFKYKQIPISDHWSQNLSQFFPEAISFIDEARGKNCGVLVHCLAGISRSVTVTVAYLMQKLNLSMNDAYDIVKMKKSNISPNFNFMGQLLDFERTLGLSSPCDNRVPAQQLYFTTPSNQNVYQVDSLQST
Chain of Alpha-2C adrenergic receptor (Homo sapiens) (P18825 whole entry, looked up): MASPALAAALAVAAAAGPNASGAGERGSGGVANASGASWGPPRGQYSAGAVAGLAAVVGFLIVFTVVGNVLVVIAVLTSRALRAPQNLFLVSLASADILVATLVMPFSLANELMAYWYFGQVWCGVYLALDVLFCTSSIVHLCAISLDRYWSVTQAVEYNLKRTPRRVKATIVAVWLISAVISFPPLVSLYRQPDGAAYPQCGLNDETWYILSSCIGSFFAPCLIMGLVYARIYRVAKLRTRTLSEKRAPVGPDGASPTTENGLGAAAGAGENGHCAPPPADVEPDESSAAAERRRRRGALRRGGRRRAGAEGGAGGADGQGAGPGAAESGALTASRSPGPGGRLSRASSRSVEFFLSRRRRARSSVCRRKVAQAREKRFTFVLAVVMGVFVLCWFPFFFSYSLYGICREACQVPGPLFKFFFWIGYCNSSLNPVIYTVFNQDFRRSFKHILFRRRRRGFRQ

Take `CCOC(=O)C(C)Oc1nc(Oc2ccccc2)nc(N(C)C)n1` (stereo unspecified): in assay [1], the cell count came to 645. The inhibition was -4.1% (inactive) in assay [1], -25.5% (inactive) in assay [2], -7.79% (inactive) in assay [4] and -18.7% (inactive) in [9]. This compound also came in with a nuclei count in assay [2] of 183%. In addition, the z-score in [3] (setting [10]) is 0.393; in [3] (setting [11]), -0.772; in [3] (setting [12]), 1.44. The fluorescence slope in assay [5] was -0.497 (inactive). The NADPH fluorescence slope in [6] is -5.5e-05 (inactive). Also, the slope in [7] was 0.00486 (inactive). Further, in assay [8], the call was inactive.
With `Cn1c(=O)c2c3c(sc2n2c(SCC(N)=O)nnc12)CC(C(C)(C)C)CC3` (stereo unspecified), the cell count in [1] came out at 508. In addition, the inhibition was -9.7% (inactive) in [1], -30% (inactive) in [2], 3.56% (inactive) in [4] and 92.5% (active) in [9]. In addition, the nuclei count in [2] was 91.7%. Besides, the z-score in assay [3] (setting [10]) is 1.25; in assay [3] (setting [11]), -0.417; in assay [3] (setting [12]) it was 0.675. Further, the fluorescence slope in assay [5] was -0.371 (inactive). Also, the NADPH fluorescence slope in assay [6] is 6.2e-07 (inactive). The slope in assay [7] was 0.00521 (inactive). The result in [8] was inactive.
In the case of `COc1cc(-c2nn3c(-c4ccccn4)nnc3s2)cc(OC)c1OC`, the cell count in assay [1] worked out at 600. Moreover, the inhibition in assay [1] was -13.9% (inactive); in [2], -249% (inactive); in [4], -2.47% (inactive); in assay [9], 13.6% (inactive). In assay [2], this compound returned a nuclei count of 171%. In addition, the z-score in assay [3] (setting [10]) is 1.12; in assay [3] (setting [11]) it was -1.51; in assay [3] (setting [12]), 0.045. Further, the fluorescence slope in assay [5] is -0.449 (inactive). The NADPH fluorescence slope in assay [6] was -0.000128 (inactive). The slope in assay [7] is 0.00656 (inactive). In addition, the call in [8] was inactive.
For `CCOc1ccccc1N1CCN(c2nc3ccccc3nc2C(C#N)C(=O)OC(C)C)CC1` (stereo unspecified), the cell count in [1] was found to be 451. The inhibition in [1] was -7.4% (inactive); in [2], -161% (inactive); in assay [4] it was -10.1% (inactive); in assay [9], 10.3% (inactive). The nuclei count in [2] is 148%. The z-score in [3] (setting [10]) was -1.19; in assay [3] (setting [11]), -0.0935; in [3] (setting [12]) it was 0.236. In addition, the fluorescence slope in assay [5] is -0.399 (inactive). Also, the NADPH fluorescence slope in [6] is -2.9e-05 (inactive). Also, in assay [7], the slope is 0.00483 (inactive). In addition, the outcome in [8] was inactive.
In the case of `CCCCNC1=C(Br)C(=O)CC(C)(C)C1`, in assay [1], the cell count was 372. Further, the inhibition in assay [1] was -30.7% (inactive); in [2] it was -34.3% (inactive); in [4], 11.9% (inactive); in [9], 23.6% (inactive). For the same compound, in assay [2], the nuclei count worked out at 101%. In addition, the results for the z-score in [3] (setting [10]), in assay [3] (setting [11]) and in [3] (setting [12]) were -0.472, 1.05 and 0.291, respectively. Further, the fluorescence slope in [5] is -0.52 (inactive). Further, the NADPH fluorescence slope in assay [6] was -9.2e-05 (inactive). Besides, the slope in assay [7] is 0.00547 (inactive). The compound was classed as inactive in assay [8].
Consider `N#CC1(P(=O)(c2ccccc2)c2ccccc2)CC1`, for which the cell count in assay [1] turned out to be 481. The inhibition in [1] was -10.9% (inactive); in assay [2], -110% (inactive); in assay [4], 11.3% (inactive); in assay [9], 5.77% (inactive). Further, the nuclei count in [2] is 143%. For the same compound, the z-score in assay [3] (setting [10]) was -0.778; in assay [3] (setting [11]) it was -0.637; in [3] (setting [12]), -0.322. In addition, in assay [5], the fluorescence slope is -0.546 (inactive). Besides, in assay [6], the NADPH fluorescence slope is -5.6e-05 (inactive). In addition, in [7], the slope is 0.00538 (inactive). Moreover, the compound was classed as inactive in assay [8].
Consider `CCOC(=O)C(C#N)C(Cc1ccccc1)c1ccco1` (stereo unspecified), for which, in [1], the cell count was 590. For the same compound, the inhibition in assay [1] was -3% (inactive); in assay [2], -70.2% (inactive); in [4] it was 2.46% (inactive); in assay [9] it was 6.44% (inactive). The same compound had a nuclei count in assay [2] of 166%. The z-score in assay [3] (setting [10]) is 1.19; in assay [3] (setting [11]), -0.726; in [3] (setting [12]), -0.042. In addition, the fluorescence slope in assay [5] was -0.488 (inactive). Also, the NADPH fluorescence slope in [6] was -0.000162 (inactive). Moreover, the slope in assay [7] was 0.00534 (inactive). In addition, the call in assay [8] was inactive.
